Experimental data published in ChEMBL document CHEMBL1781963, “Discovery of novel hepatoselective HMG-CoA reductase inhibitors for treating hypercholesterolemia: a bench-to-bedside case study on tissue selective drug distribution” (Bioorg Med Chem Lett, 2011).

Experiments:
Cavia porcellus = assay: Hypolipidemic activity in chow fed Hartley guinea pig assessed as reduction of LDL level administered orally for 7 days measured on day 8 after 2 hrs post dose; type: functional; conditions: po
Procedure, shortened: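 Guinea pigs were dosed daily for seven days and sacrificed 2 h after the final dose. Plasma LDL was measured and reported as mean ± SEM % change from the control group, n = 8/group.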

OATP1B3 = target: T1, OATP1B3 (Homo sapiens, UniProt Q9NPD5); assay: Drug uptake by human hepatic OATP1B3 transporter expressed in HEK293 cells at 10 uM relative to wild-type HEK293 cells; type: ADME, cell-based; conditions: HEK293 cells expressing OATP1B3, read-out: FC
T1 sequence (Q9NPD5 whole entry): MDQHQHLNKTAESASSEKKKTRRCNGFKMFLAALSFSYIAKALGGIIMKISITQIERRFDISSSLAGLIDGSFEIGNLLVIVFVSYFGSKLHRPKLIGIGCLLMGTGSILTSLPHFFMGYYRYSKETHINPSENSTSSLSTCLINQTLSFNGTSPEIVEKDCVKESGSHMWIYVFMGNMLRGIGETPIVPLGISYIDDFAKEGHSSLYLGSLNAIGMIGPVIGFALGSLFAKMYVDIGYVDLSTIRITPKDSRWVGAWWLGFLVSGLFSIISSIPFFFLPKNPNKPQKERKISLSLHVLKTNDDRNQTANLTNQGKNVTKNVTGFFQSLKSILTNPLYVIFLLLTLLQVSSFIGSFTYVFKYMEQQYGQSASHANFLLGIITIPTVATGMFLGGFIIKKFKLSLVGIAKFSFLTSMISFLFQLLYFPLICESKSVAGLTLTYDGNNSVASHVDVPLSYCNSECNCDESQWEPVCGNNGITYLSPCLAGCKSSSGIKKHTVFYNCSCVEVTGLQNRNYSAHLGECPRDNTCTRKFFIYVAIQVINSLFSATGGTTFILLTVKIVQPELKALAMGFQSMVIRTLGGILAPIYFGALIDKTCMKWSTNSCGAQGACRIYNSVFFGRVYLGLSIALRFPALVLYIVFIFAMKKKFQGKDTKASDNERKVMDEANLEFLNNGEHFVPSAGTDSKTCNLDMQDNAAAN
Procedure, shortened: (§1)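 Individual hepatic OATP transporters were over-expressed in CHO or HEK293 cells: rat rOatp1a1, rOatp1a4 and rOatp1b2, and human hOATP1B1, hOATP1B3 and hOATP2B1. Substrate uptake is expressed as fold difference relative to the wild-type parental line. Rosuvastatin/pravastatin served as positive control and midazolam as negative control in each assay.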

OATP1B1 = target: T2, OATP1B1 (Homo sapiens, UniProt Q9Y6L6); assay: Drug uptake by human hepatic OATP1B1 transporter expressed in HEK293 cells at 1 uM relative to wild type HEK293 cells; type: ADME, cell-based; conditions: HEK293 cells expressing human OATP1B1, read-out: FC; procedure, shortened: as §1
T2 sequence (Q9Y6L6 whole entry): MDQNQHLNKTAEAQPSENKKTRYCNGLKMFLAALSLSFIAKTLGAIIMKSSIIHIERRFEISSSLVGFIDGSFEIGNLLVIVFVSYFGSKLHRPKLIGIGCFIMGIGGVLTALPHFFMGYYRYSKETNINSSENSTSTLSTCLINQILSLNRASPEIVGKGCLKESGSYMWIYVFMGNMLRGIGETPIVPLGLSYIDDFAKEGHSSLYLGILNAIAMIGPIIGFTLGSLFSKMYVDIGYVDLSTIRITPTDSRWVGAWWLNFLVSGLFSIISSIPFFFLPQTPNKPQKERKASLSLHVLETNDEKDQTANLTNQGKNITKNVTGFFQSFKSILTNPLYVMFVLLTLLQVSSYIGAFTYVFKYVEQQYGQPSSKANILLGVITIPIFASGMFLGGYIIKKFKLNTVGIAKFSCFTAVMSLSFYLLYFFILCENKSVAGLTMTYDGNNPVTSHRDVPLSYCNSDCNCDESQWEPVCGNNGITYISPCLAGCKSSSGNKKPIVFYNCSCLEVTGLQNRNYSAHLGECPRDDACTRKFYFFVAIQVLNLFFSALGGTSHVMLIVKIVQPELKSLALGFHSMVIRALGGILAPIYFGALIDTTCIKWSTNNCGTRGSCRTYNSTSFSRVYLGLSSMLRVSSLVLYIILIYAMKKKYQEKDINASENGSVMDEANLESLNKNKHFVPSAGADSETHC

OATP2B1 = target: T3, OATP2B1 (Homo sapiens, UniProt O94956); assay: Drug uptake by human hepatic OATP2B1 transporter expressed in HEK293 cells at 10 uM relative to wild-type HEK293 cells; type: ADME, cell-based; conditions: HEK293 cells expressing OATP2B1, read-out: FC; procedure, shortened: as §1
T3 sequence (O94956 whole entry): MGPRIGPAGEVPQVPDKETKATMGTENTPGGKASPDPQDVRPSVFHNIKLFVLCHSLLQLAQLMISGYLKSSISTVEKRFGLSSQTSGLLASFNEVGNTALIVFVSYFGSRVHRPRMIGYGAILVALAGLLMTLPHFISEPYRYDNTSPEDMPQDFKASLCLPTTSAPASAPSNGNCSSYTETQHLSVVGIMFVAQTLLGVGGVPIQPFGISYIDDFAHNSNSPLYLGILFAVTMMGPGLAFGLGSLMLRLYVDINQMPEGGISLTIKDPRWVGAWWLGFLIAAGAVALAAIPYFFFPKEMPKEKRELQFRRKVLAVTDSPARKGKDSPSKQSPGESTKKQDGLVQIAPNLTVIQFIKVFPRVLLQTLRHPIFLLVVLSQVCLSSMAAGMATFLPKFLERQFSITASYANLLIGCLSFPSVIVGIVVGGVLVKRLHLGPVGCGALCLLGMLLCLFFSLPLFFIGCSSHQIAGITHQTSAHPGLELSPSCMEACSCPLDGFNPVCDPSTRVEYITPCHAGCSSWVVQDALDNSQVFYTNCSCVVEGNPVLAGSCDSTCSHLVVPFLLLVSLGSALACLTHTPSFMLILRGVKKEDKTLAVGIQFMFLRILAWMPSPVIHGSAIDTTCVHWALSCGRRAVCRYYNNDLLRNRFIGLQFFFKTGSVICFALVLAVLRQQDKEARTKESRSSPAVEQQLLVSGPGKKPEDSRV

[1] = Lipophilicity, log D of the compound at pH 7.4 by shake flask method; type: physicochemical; conditions: buffer
Procedure, shortened: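 Log D at pH 7.4 by shake flask.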

L6 = assay: Selectivity ratio of IC50 for cholesterol synthesis in rat L6 cells to IC50 for cholesterol synthesis in rat hepatocytes

Row | Structure (SMILES) | ED50 (Cavia porcellus) [mg/kg] | uptake ratio at 10 µM (OATP1B3) | uptake ratio at 1 µM (OATP1B1) | uptake ratio at 10 µM (OATP2B1) | logD [1] | Ratio IC50 (L6)
1 | CC[C@H](C)C(=O)O[C@H]1C[C@H](O)C=C2C=C[C@H](C)[C@H](CC[C@@H](O)C[C@@H](O)CC(=O)O)[C@H]21 [PRAVASTATIN] | 73.3 | 32.8 | 73.7 | – | – | –
2 | Cc1ncc2n1-c1ccc(Cl)cc1C(c1ccccc1F)=NC2 [MIDAZOLAM] | – | 1.1 | 0.6 | 0.7 | – | –
3 | CC(C)c1nc(N(C)S(C)(=O)=O)nc(-c2ccc(F)cc2)c1/C=C/[C@@H](O)C[C@@H](O)CC(=O)O [ROSUVASTATIN] | 13.5 | 11.1 | 14.4 | 6.6 | 1.01 | 830
4 | Cc1ccc(CNC(=O)c2nn(-c3ccc(F)cc3)c(CC[C@@H](O)C[C@@H](O)CC(=O)O)c2C(C)C)cc1 | 3.6 | 5 | 21.6 | 1.4 | 0.24 | 810
5 | O=C([O-])C[C@H](O)C[C@H](O)CCn1c(-c2ccc(F)cc2)nc(C(=O)NCc2cccc(F)c2)c1C1CC1.[Na+] | 5.9 | 36.4 | 49 | 6.8 | 0.51 | 4440
